# Experimental data reported in paper PMC2115978 (The Journal of Cell Biology, 1990).
# Where two headings read alike, the source gives them in different places.
# T1: prolactin receptor (Rattus norvegicus, UniProt P05710)
# T1 sequence (P05710 20-310 isoform P05710-3 limits assumed): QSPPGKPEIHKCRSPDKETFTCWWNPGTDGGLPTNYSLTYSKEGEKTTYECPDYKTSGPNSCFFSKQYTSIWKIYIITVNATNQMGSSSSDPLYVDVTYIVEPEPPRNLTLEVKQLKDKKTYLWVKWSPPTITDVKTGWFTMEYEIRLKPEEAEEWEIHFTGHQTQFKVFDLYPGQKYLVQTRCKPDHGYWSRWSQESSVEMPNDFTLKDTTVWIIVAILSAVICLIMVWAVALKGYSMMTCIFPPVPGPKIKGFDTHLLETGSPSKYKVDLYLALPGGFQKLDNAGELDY
# Key:
# [1] = test system: endosomal insulin degrading activity (GE fraction); format: biochemical, rat; details: for effect on endosomal 125I-insulin degradation (in words): concentrations as in Tables I and II
# macrophage endosomes = details: identical cell-free system; cited from earlier work
# [2] = test system: GE fraction proton translocase activity; assay: Cell-free ATP-dependent acidification assay; format: biochemical, rat; details: 1 µM added at end of incubation; acridine orange absorbance 492/540 nm
# Summary of the method: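 Pelleted at 16,000 g for 1 h, Dounce-resuspended, equilibrated 3-6 h at 4°C. Acridine orange 6 µM, ATP 0.4 mM (final); initial quench rates recorded. Test compound 1 µM added after incubation.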
# insulin receptor = insulin receptor (Rattus norvegicus, UniProt P15127); assay: PEG precipitation of insulin-receptor complexes in endosomes; format: binding; details: for effect on insulin dissociation from receptor: 15 min, presence or absence of ATP, PCMB 1 mM
# [3] = Internalization of injected 125I-insulin into GE fraction of liver; format: in vivo, rat; details: 5 min after portal vein injection, 100 ng/100 g bw; mean ± SD, n = 9
# [4] = cited from earlier work
# [5] = test system: endosomal protease(s) of rat liver endosomes (GE fraction); format: in vitro ADME; details: mean ± SD, n = 3; for degradation within isolated endosomes by acid precipitation: cell-free system, 37C, up to 60 min, 10% TCA
# [6] = test system: endosomal protease(s) of rat liver endosomes (GE fraction); assay: Sephadex G-50 chromatography of radioactivity acid-extracted from endosomes; format: in vitro ADME
# EGF receptor = details: freshly prepared endosomes; ref 49a; cited from earlier work
# prolactin receptor = molecular target: T1, prolactin receptor; assay: Prolactin dissociation from its receptor in endosomes; format: binding
# [7] = Table II, nucleotide 10 mM (in place of ATP), 0-30 min, mean ± SD, n = 3
# [8] = Table II, 50 µM, 0-30 min, mean ± SD, n = 3
# [9] = Table I, 1 mM, acid solubility at 30 min, mean ± SD of 3 experiments
# [10] = Table II, 10 µM, 0-30 min, mean ± SD, n = 3
# [11] = Table II, 1 mM, 0-30 min, mean ± SD, n = 3
# [12] = Table II, 2 mM, 0-30 min, mean ± SD, n = 3
# Chain of insulin receptor (P15127 27-759 limits assumed): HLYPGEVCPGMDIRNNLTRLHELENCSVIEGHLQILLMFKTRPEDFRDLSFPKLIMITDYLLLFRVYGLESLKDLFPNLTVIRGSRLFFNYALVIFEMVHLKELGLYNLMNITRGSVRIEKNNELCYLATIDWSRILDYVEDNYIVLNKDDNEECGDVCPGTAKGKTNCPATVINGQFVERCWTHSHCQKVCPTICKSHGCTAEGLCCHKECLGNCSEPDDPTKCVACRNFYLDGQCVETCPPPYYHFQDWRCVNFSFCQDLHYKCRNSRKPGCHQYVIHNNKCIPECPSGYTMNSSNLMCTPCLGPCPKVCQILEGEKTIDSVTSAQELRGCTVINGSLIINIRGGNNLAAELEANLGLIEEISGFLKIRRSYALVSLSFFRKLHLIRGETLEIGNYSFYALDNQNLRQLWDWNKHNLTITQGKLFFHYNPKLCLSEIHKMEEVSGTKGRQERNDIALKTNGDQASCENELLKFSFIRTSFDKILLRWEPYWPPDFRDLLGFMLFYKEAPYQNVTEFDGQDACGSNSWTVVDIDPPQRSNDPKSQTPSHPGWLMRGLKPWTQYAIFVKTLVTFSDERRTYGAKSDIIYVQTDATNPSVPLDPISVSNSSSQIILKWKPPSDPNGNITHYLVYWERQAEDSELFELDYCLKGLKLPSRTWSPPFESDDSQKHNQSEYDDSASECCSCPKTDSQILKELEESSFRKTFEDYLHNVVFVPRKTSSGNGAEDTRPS
# Chain of insulin receptor (P15127 764-1383 partner limits assumed): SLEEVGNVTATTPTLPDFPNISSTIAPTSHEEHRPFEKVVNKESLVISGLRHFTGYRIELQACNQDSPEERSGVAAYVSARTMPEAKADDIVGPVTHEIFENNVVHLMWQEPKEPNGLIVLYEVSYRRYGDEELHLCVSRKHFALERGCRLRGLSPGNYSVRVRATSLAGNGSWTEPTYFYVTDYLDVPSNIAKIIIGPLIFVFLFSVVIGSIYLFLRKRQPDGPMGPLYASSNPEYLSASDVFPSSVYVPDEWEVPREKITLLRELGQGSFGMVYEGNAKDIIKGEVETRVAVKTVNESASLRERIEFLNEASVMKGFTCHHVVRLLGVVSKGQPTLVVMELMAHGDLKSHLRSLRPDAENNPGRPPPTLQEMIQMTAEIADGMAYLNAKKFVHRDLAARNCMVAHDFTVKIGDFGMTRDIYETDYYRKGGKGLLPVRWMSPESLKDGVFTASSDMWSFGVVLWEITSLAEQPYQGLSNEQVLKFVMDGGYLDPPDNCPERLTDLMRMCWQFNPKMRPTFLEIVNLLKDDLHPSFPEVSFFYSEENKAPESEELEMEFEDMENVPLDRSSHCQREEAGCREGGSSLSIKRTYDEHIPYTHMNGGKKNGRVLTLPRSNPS
molecule,measurement,setting,value
Nc1nc2c(ncn2[C@@H]2O[C@H](COP(=O)(O)OP(=O)(O)OP(=O)(O)O)[C@@H](O)[C@H]2O)c(=O)[nH]1 [GTP],125I-insulin degraded (percentage of control),[1]; [7],52.8%
[O]=[V]([O-])([O-])[O-] [Vanadate],125I-insulin degraded (percentage of control),"[1]; Table II, 100 µM, 0-30 min, mean ± SD, n = 3",99.9%
same,effect on endosomal 125I-insulin degradation (in words),[1]; 30 min,little effect
O=C(O)CN(CCN(CC(=O)O)CC(=O)O)CC(=O)O [EDTA],effect on endosomal 125I-insulin degradation (in words),[1]; 30 min,no significant effect
Triton X-100,125I-insulin degraded (percentage of control),"[1]; Table I, detergent 0.1%, 30 min, mean ± SD of 3 experiments",22.9%
same,effect on endosomal 125I-insulin degradation (in words),[1]; 30 min,Significant inhibition
Antipain,effect on degradation of mannose-BSA in macrophage endosomes,macrophage endosomes,inhibition of degradation
same,effect on endosomal 125I-insulin degradation (in words),[1]; 30 min,no significant effect
Nc1ncnc2c1ncn2[C@@H]1O[C@H](COP(=O)(O)OP(=O)(O)OP(=O)(O)O)[C@@H](O)[C@H]1O [ATP],125I-insulin degraded (percentage of control),[1]; [7],100%
CO[C@@H]1C[C@@H](C[C@H]2CC[C@H](C)[C@H]([C@@H](C)C(=O)O)O2)O[C@]2(O[C@](C)([C@H]3CC[C@@](C)([C@@H]4O[C@@H]([C@H]5O[C@@](O)(CO)[C@H](C)C[C@@H]5C)C[C@@H]4C)O3)C[C@H]2C)[C@@H]1C [Nigericin],effect on ATP-generated pH gradients of GE fraction,[2],dissipated rapidly
same,inhibition of 125I-insulin degradation,"[1]; 50 µM, 30 min",~ 80%
same,125I-insulin degraded (percentage of control),[1]; [8],17.4%
same,effect on endosomal 125I-insulin degradation (in words),[1]; 30 min,inhibited markedly
Bacitracin,inhibition of 125I-insulin degradation,"[1]; 5 mg/ml, 30 min",40%
same,effect on endosomal 125I-insulin degradation (in words),[1]; 30 min,Significant inhibition
"O=C(O)c1cc[c]([Hg][Cl])cc1 [PCMB, p-chloromercuribenzoic acid]",effect on insulin dissociation from receptor,insulin receptor,inhibited
same,inhibition of 125I-insulin degradation,"[1]; 1 mM, 30 min",100%
same,125I-insulin degraded (percentage of control),[1]; [9],0%
same,effect on endosomal 125I-insulin degradation (in words),[1]; 30 min,Significant inhibition
"125I-insulin: Porcine insulin (26.8 IU/mg, Eli Lilly) radioiodinated by the chloramine T method",intact 125I-insulin (acid precipitable) retained in freshly prepared endosomes,insulin receptor; 0 min,82%
same,degradation of insulin,insulin receptor; 15 min incubation +ATP,5.8 ng.mg cell fraction protein-1
same,dissociation of insulin from receptor,insulin receptor; 15 min incubation +ATP,1.7 ng insulin.mg cell fraction pr
same,loss and degradation of free insulin,insulin receptor; 15 min incubation minus ATP,2.1 ng.mg cell fraction protein-1
same,loss of receptor-bound insulin,insulin receptor; 15 min incubation minus ATP,no loss
same,internalized ligand dissociated from receptor,insulin receptor; freshly prepared endosomes,59%
same,proportion of intact insulin that was receptor-bound (PEG precipitable),"insulin receptor; freshly prepared endosomes, 0 min",41%
same,enrichment in GE fraction compared to parent homogenate,[3],40 + 4 fold
same,t1/2 of in vivo insulin clearance,[4],6 min
same,125I-insulin degraded (percentage of control),"[5]; Table II, no nucleotide added (minus ATP), 0-30 min",35.4%
same,increase in size of peak eluting at position of radioiodotyrosine (peak III),"[6]; after 15 min incubation, rats given 2 µg 125I-insulin/100 g bw",threefold increase
125I-EGF: mouse epidermal growth factor (Collaborative Research) radioiodinated by chloramine T method,ligand dissociated from receptor,EGF receptor,43%
same,degradation within isolated endosomes by acid precipitation,[5],not detectable
same,degradation within isolated endosomes by Sephadex G-50 chromatography,[6]; 0 vs 15 min incubation in cell-free system,not detectable
O=S(=O)(F)Cc1ccccc1 [PMSF],effect on degradation of mannose-BSA in macrophage endosomes,macrophage endosomes,inhibition of degradation
same,125I-insulin degraded (percentage of control),[1]; [9],89.2%
same,effect on endosomal 125I-insulin degradation (in words),[1]; 30 min,no significant effect
CC[C@@]1([C@@H]2O[C@@H]([C@H]3O[C@@](O)(CO)[C@H](C)C[C@@H]3C)C[C@@H]2C)CC[C@H]([C@]2(C)CC[C@]3(C[C@H](O)[C@@H](C)[C@@H]([C@@H](C)[C@@H](OC)[C@H](C)C(=O)O)O3)O2)O1 [Monensin],inhibition of 125I-insulin degradation,"[1]; 50 µM, 30 min",~ 80%
same,125I-insulin degraded (percentage of control),[1]; [8],20.6%
same,effect on endosomal 125I-insulin degradation (in words),[1]; 30 min,inhibited markedly
Aprotinin,effect on endosomal 125I-insulin degradation (in words),[1]; 30 min,no significant effect
CC[C@H]1/C=C/C=C/C[C@@H](C)[C@H](O)[C@@](C)(O)C(=O)[C@@H](C)[C@H](O)[C@@H](C)C(=O)[C@@H](C)[C@H](O)[C@@H](C)/C=C/C(=O)O[C@@H]2[C@H](C)[C@H](CC1)O[C@]1(CC[C@H](C)[C@H](C[C@@H](C)O)O1)[C@H]2C [Oligomycin],125I-insulin degraded (percentage of control),"[1]; Table II, 5 µg/ml, 0-30 min, mean ± SD, n = 3",90.2%
same,effect on endosomal 125I-insulin degradation (in words),[1]; 30 min,little effect
Nc1ncnc2c1ncn2[C@@H]1O[C@H](COP(=O)(O)OP(=O)(O)O)[C@@H](O)[C@H]1O [ADP],125I-insulin degraded (percentage of control),[1]; [7],40.0%
"CCN1C(=O)C=CC1=O [NEM, N-ethylmaleimide]",125I-insulin degraded (percentage of control),[1]; [10],23.6%
same,125I-insulin degraded (percentage of control),[1]; [11],26.8%
same,effect on endosomal 125I-insulin degradation (in words),[1]; 30 min,significant inhi- bition
same,effect on endosomal 125I-insulin degradation (in words),"[1]; 30 min, listed as N-ethylmaleimide (NEM)",inhibited markedly
N=C(N)NC(=O)c1nc(Cl)c(N)nc1N [Amiloride],125I-insulin degraded (percentage of control),[1]; [12],96.6%
same,effect on endosomal 125I-insulin degradation (in words),[1]; 30 min,little effect
Valinomycin,inhibition of 125I-insulin degradation,"[1]; 50 µM, 30 min",17%
"c1cnc2c(c1)ccc1cccnc12 [1,10-Phenanthroline, 1,10-phenanthroline]",effect on insulin dissociation from receptor,insulin receptor,inhibited
same,inhibition of 125I-insulin degradation,"[1]; 1 mM, 30 min",91%
same,125I-insulin degraded (percentage of control),[1]; [9],8.8%
same,effect on endosomal 125I-insulin degradation (in words),[1]; 30 min,Significant inhibition
Leupeptin,effect on degradation of mannose-BSA in macrophage endosomes,macrophage endosomes,inhibition of degradation
same,effect on endosomal 125I-insulin degradation (in words),[1]; 30 min,no significant effect
"C(=NC1CCCCC1)=NC1CCCCC1 [DCCD, dicyclohexylcarbodiimide]",125I-insulin degraded (percentage of control),[1]; [10],50.4%
same,125I-insulin degraded (percentage of control),[1]; [11],38.7%
same,effect on endosomal 125I-insulin degradation (in words),[1]; 30 min,significant inhi- bition
"CCN(CC)CCCC(C)Nc1ccnc2cc(Cl)ccc12 (centres unmarked) [Chioroquine, chloroquine]",inhibition of 125I-insulin degradation,"[1]; 2 mM, 30 min",~ 80%
same,125I-insulin degraded (percentage of control),[1]; [12],16.3%
same,effect on endosomal 125I-insulin degradation (in words),[1]; 30 min,inhibited markedly
Pepstatin,effect on degradation of mannose-BSA in macrophage endosomes,macrophage endosomes,inhibition of degradation
same,effect on endosomal 125I-insulin degradation (in words),[1]; 30 min,no significant effect
Nc1ncnc2c1ncn2[C@@H]1O[C@H](COP(=O)(O)OP(=O)(O)NP(=O)(O)O)[C@@H](O)[C@H]1O [AMP- PNP],125I-insulin degraded (percentage of control),[1]; [7],24.5%
"125I-prolactin: ovine prolactin (30.5 IU/mg) radioiodinated by chloramine T method (protein, UniProt P01240 31-229, looked up, 125I radiolabel) Prolactin: TPVCPNGPGNCQVSLRDLFDRAVMVSHYIHNLSSEMFNEFDKRYAQGKGFITMALNSCHTSSLPTPEDKEQAQQTHHEVLMSLILGLLRSWNDPLYHLVTEVRGMKGVPDAILSRAIEIEEENKRLLEGMEMIFGQVIPGAKETEPYPVWSGLPSLQTKDEDARHSAFYNLLHCLRRDSSKIDTYLKLLNCRIIYNNNC",internalized ligand dissociated from receptor,prolactin receptor; after 15 min incubation in cell-free system,50%
same,internalized ligand dissociated from receptor,prolactin receptor; before incubation (freshly isolated endosomes),60%
same,degradation within isolated endosomes by acid precipitation,[5],No degradation
